Reference: ChEMBL document CHEMBL3045276, “Synthesis and biological activity of some novel trifluoromethyl-substituted 1,2,4-triazole and bis(1,2,4-triazole) Mannich bases containing piperazine rings” (2010)

How the values were obtained:
Type in all cases: functional
Echinochloa crus-galli [1] = experiment: Herbicidal activity against Echinochloa crus-galli (barnyard grass) assessed as inhibition of seedling growth at 100 ug/mL at 28 degC
Procedure, shortened: (§1)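 Ten barnyardgrass seeds placed in cup over glass beads and filter paper holding 5 mL aqueous test solution (emulsified if needed); germinated 65 h at 28 ± 1 °C under light. Mean above-ground seedling height per cup measured; inhibition percentage derived.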

[2] = tested on: Brassica rapa subsp. oleifera; experiment: Herbicidal activity against Brassica rapa subsp. oleifera assessed as inhibition of root growth at 10 ug/mL at 28 degC
Procedure, shortened: (§2)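 Rape seeds soaked 4 h in distilled water, then 15 per 6 cm dish on filter paper wetted with 2 mL aqueous test solution (emulsified if needed); germinated 65 h at 28 ± 1 °C in darkness. Mean length of 10 roots per dish measured; percentage inhibition calculated against distilled-water check.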

[3] = tested on: Brassica rapa subsp. oleifera; experiment: Herbicidal activity against Brassica rapa subsp. oleifera assessed as inhibition of root growth at 100 ug/mL at 28 degC; procedure, shortened: as §2
Sclerotinia sclerotiorum = experiment: Fungicidal activity against Sclerotinia sclerotiorum in cucumber plant two seed leaves stage assessed as control efficacy from disease indices at 500 ug/mL at 18 to 30 degC and above 80%RH relative to control; conditions: read-out: GI
Procedure, shortened: (§3)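 Cucumber seeds germinated (soaked 2 h in water at 50 °C, kept moist 24 h at 28 °C) and grown in 1:1 vermiculite/peat; two-seed-leaf plants sprayed at 500 μg/mL, then inoculated 2 h later by spraying conidial (C. cassiicola, A. citrullina, P. cubensis), bacterial (P. syringae) or mycelial (S. sclerotiorum) suspension. Held 18-30 °C, >80% RH; four repeats; control efficacy = (CK−PT)/CK×100 from disease indices once untreated plants fully symptomatic.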

[4] = tested on: Pseudoperonospora cubensis; experiment: Fungicidal activity against Pseudoperonospora cubensis in cucumber plant two seed leaves stage assessed as control efficacy from disease indices at 500 ug/mL at 18 to 30 degC and above 80%RH relative to control; conditions: read-out: GI; procedure, shortened: as §3
Ascochyta = experiment: Fungicidal activity against Ascochyta […] in cucumber plant two seed leaves stage assessed as control efficacy from disease indices at 500 ug/mL at 18 to 30 degC and above 80%RH relative to control; conditions: read-out: GI; procedure, shortened: as §3
[5] = tested on: Pseudomonas amygdali pv. lachrymans; experiment: Fungicidal activity against Pseudomonas syringae pv. lachrymans in cucumber plant two seed leaves stage assessed as control efficacy from disease indices at 500 ug/mL at 18 to 30 degC and above 80%RH relative to control; conditions: read-out: GI; procedure, shortened: as §3
Corynespora cassiicola = experiment: Fungicidal activity against Corynespora cassiicola in cucumber plant two seed leaves stage assessed as control efficacy from disease indices at 500 ug/mL at 18 to 30 degC and above 80%RH relative to control; conditions: read-out: GI; procedure, shortened: as §3
Echinochloa crus-galli [6] = experiment: Herbicidal activity against Echinochloa crus-galli (barnyard grass) assessed as inhibition of seedling growth at 10 ug/mL at 28 degC; procedure, shortened: as §1

Cc1ccnc(N2CCN(Cn3nc(C(F)(F)F)n(/N=C/c4ccccc4[N+](=O)[O-])c3=S)CC2)n1
inhibition at 100 µg/mL (Echinochloa crus-galli [1]): 33.9%
inhibition at 10 µg/mL [2]: 0%
inhibition at 100 µg/mL [3]: 0%
inhibition of growth at 500 µg/mL (Sclerotinia sclerotiorum): 32.8%
inhibition of growth at 500 µg/mL [4]: 76.8%
inhibition of growth at 500 µg/mL (Ascochyta): 44.3%
inhibition of growth at 500 µg/mL [5]: 44.5%
inhibition of growth at 500 µg/mL (Corynespora cassiicola): 73.8%
inhibition at 10 µg/mL (Echinochloa crus-galli [6]): 11.5%

Cc1cc(C)nc(N2CCN(Cn3nc(C(F)(F)F)n(/N=C/c4ccccc4)c3=S)CC2)n1
inhibition at 100 µg/mL (Echinochloa crus-galli [1]): 9.8%
inhibition at 10 µg/mL [2]: 36.9%
inhibition at 100 µg/mL [3]: 71.1%
inhibition of growth at 500 µg/mL (Sclerotinia sclerotiorum): 48%
inhibition of growth at 500 µg/mL [4]: 74.1%
inhibition of growth at 500 µg/mL (Ascochyta): 61.5%
inhibition of growth at 500 µg/mL [5]: 55%
inhibition of growth at 500 µg/mL (Corynespora cassiicola): 22.1%
inhibition at 10 µg/mL (Echinochloa crus-galli [6]): 0%

Cc1cc(C)nc(N2CCN(Cn3nc(C(F)(F)F)n(/N=C/c4ccccc4F)c3=S)CC2)n1
inhibition at 100 µg/mL (Echinochloa crus-galli [1]): 33.2%
inhibition at 10 µg/mL [2]: 67.1%
inhibition at 100 µg/mL [3]: 72.4%
inhibition of growth at 500 µg/mL (Sclerotinia sclerotiorum): 72%
inhibition of growth at 500 µg/mL [4]: 79.2%
inhibition of growth at 500 µg/mL (Ascochyta): 83.5%
inhibition of growth at 500 µg/mL [5]: 56.1%
inhibition of growth at 500 µg/mL (Corynespora cassiicola): 78.7%
inhibition at 10 µg/mL (Echinochloa crus-galli [6]): 17.1%

COc1ccc(/C=N/n2c(C(F)(F)F)nn(CN3CCN(c4nc(C)cc(C)n4)CC3)c2=S)cc1
inhibition at 100 µg/mL (Echinochloa crus-galli [1]): 29.5%
inhibition at 10 µg/mL [2]: 30.6%
inhibition at 100 µg/mL [3]: 67.7%
inhibition of growth at 500 µg/mL (Sclerotinia sclerotiorum): 62.6%
inhibition of growth at 500 µg/mL [4]: 87.3%
inhibition of growth at 500 µg/mL (Ascochyta): 87.6%
inhibition of growth at 500 µg/mL [5]: 50.3%
inhibition of growth at 500 µg/mL (Corynespora cassiicola): 83.7%
inhibition at 10 µg/mL (Echinochloa crus-galli [6]): 0%

Cc1cc(C)nc(N2CCN(Cn3nc(C(F)(F)F)n(/N=C/c4ccc(C)c(C)c4)c3=S)CC2)n1
inhibition at 100 µg/mL (Echinochloa crus-galli [1]): 8.7%
inhibition at 10 µg/mL [2]: 6%
inhibition at 100 µg/mL [3]: 20.5%
inhibition of growth at 500 µg/mL (Sclerotinia sclerotiorum): 48.9%
inhibition of growth at 500 µg/mL [4]: 67.8%
inhibition of growth at 500 µg/mL (Ascochyta): 82.9%
inhibition of growth at 500 µg/mL [5]: 59.5%
inhibition of growth at 500 µg/mL (Corynespora cassiicola): 85.9%
inhibition at 10 µg/mL (Echinochloa crus-galli [6]): 0%

Cc1cc(C)nc(N2CCN(Cn3nc(C(F)(F)F)n(/N=C/c4ccc(Cl)cc4)c3=S)CC2)n1
inhibition at 100 µg/mL (Echinochloa crus-galli [1]): 36.6%
inhibition at 10 µg/mL [2]: 9.5%
inhibition at 100 µg/mL [3]: 88.5%
inhibition of growth at 500 µg/mL (Sclerotinia sclerotiorum): 38%
inhibition of growth at 500 µg/mL [4]: 91.6%
inhibition of growth at 500 µg/mL (Ascochyta): 62.8%
inhibition of growth at 500 µg/mL [5]: 61.5%
inhibition of growth at 500 µg/mL (Corynespora cassiicola): 94.4%
inhibition at 10 µg/mL (Echinochloa crus-galli [6]): 12.3%

Cc1cc(C)nc(N2CCN(Cn3nc(C(F)(F)F)n(/N=C/c4ccccc4[N+](=O)[O-])c3=S)CC2)n1
inhibition at 100 µg/mL (Echinochloa crus-galli [1]): 10.2%
inhibition at 10 µg/mL [2]: 0%
inhibition at 100 µg/mL [3]: 11.2%
inhibition of growth at 500 µg/mL (Sclerotinia sclerotiorum): 39.3%
inhibition of growth at 500 µg/mL [4]: 77.2%
inhibition of growth at 500 µg/mL (Ascochyta): 88.4%
inhibition of growth at 500 µg/mL [5]: 46.5%
inhibition of growth at 500 µg/mL (Corynespora cassiicola): 87.8%
inhibition at 10 µg/mL (Echinochloa crus-galli [6]): 0%

COc1nc(C)nc(NC(=O)NS(=O)(=O)c2ccccc2Cl)n1 [CHLORSULFURON]
inhibition at 100 µg/mL (Echinochloa crus-galli [1]): 29.9%
inhibition at 10 µg/mL [2]: 76%
inhibition at 100 µg/mL [3]: 80.4%
inhibition at 10 µg/mL (Echinochloa crus-galli [6]): 8.2%

COc1ccc(C(=CC(=O)N2CCOCC2)c2ccc(Cl)cc2)cc1OC [DIMETHOMORPH]
inhibition of growth at 500 µg/mL (Sclerotinia sclerotiorum): 98.4%
inhibition of growth at 500 µg/mL [4]: 83.8%
inhibition of growth at 500 µg/mL (Ascochyta): 98.4%
inhibition of growth at 500 µg/mL [5]: 14%
inhibition of growth at 500 µg/mL (Corynespora cassiicola): 95.3%

CC(C)NC(=O)N1CC(=O)N(c2cc(Cl)cc(Cl)c2)C1=O [IPRODIONE]
inhibition of growth at 500 µg/mL (Sclerotinia sclerotiorum): 97.8%
inhibition of growth at 500 µg/mL [4]: 55.9%
inhibition of growth at 500 µg/mL (Ascochyta): 98.4%
inhibition of growth at 500 µg/mL [5]: 38.5%
inhibition of growth at 500 µg/mL (Corynespora cassiicola): 53.5%

COC(=O)NC(=S)Nc1ccccc1NC(=S)NC(=O)OC [THIOPHANATE METHYL]
inhibition of growth at 500 µg/mL (Sclerotinia sclerotiorum): 83.4%
inhibition of growth at 500 µg/mL [4]: 68.7%
inhibition of growth at 500 µg/mL (Ascochyta): 100%
inhibition of growth at 500 µg/mL [5]: 54.2%
inhibition of growth at 500 µg/mL (Corynespora cassiicola): 78.8%
